≈ marks a conversion by molar mass, not a printed value. Entries after “also recorded” stand apart in the source; their conditions may differ. Read-outs that look alike come from different tables or passages of the source.
Legend:
yeast α-glucosidase = yeast α-glucosidase (Saccharomyces cerevisiae, UniProt P53341); test: Inhibition of yeast alpha-glucosidase activity; type: biochemical
[1] = target: T1, porcine pancreatic α-amylase (Sus scrofa, UniProt P00690); test: Inhibition of pancreatic alpha-amylase activity; type: biochemical
T1 sequence (P00690 16-511): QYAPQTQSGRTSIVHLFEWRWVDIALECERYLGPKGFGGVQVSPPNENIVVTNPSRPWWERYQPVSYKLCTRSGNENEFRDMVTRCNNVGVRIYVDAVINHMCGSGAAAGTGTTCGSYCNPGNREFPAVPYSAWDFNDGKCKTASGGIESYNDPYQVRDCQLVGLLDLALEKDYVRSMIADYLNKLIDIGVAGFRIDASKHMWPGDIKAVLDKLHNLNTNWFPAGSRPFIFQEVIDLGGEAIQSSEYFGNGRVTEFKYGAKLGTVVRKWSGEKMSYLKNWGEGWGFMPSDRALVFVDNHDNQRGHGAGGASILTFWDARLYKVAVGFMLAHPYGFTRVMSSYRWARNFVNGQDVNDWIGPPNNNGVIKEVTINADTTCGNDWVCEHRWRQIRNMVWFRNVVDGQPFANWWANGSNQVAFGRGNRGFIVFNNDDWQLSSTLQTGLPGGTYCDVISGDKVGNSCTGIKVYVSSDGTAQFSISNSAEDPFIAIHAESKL

[2] = target: rat intestinal α-glucosidase; test: Inhibition of rat alpha-glucosidase activity; type: biochemical; conditions: for IC50 Rat α-glucosidase: 1 mM PNPG substrate, triplicate; for % inhibition of rat α-glucosidase: at 1.25 mg/ml
α-amylase = conditions: cited from earlier work
[3] = tested on: Hep-G2 liver hepatoblastoma cells; test: MTT assay, Hep-G2; type: cell-based; conditions: Homo sapiens, HepG2, 48 h, read-out: IC50 Hep-G2
Outline: (§1)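 Cells grown in RPMI 1640 with 5% fetal calf serum at 37°C, 5% CO2. Seeded 5,000 cells per well, 24 h, then test compound in DMSO added (vehicle DMSO, or water for the reference drug), 48 h at 37°C. MTT solution (5 mg/ml) added for 4 h, medium removed, formazan dissolved in DMSO plus 0.1 mol/l glycine, A540 read. Run in quadruplicate.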

[4] = tested on: Kato-III gastric carcinoma cells; test: MTT assay, Kato-III; type: cell-based; conditions: Homo sapiens, 48 h, read-out: IC50 Kato-III
Outline: as §1

[5] = tested on: WI-38 VA-13 subline 2RA lung fibroblast cells; test: MTT assay, normal lung fibroblast; type: cell-based, human
Outline: as §1

[6] = tested on: CCD-986SK skin fibroblast cells; test: MTT assay, normal skin fibroblast; type: cell-based, human
Outline: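 Culture medium was Dulbecco's modified Eagle's medium, 37°C, 5% CO2. Cells were seeded at 5,000 per well for 24 h and exposed to test compound in DMSO for 48 h at 37°C. MTT (5 mg/ml solution) was added for 4 h, medium was removed, formazan was dissolved in DMSO with 0.1 mol/l glycine, and A540 was read. Run in quadruplicate.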

[7] = tested on: Chago K-1 bronchogenic carcinoma cells; test: MTT assay, Chago K-1; type: cell-based; conditions: Homo sapiens, ChaGo-K-1, 48 h, read-out: IC50 Chago-K1
Outline: as §1

α-glucosidase = conditions: cited from earlier work
[8] = tested on: SW 620 colon adenocarcinoma cells; test: MTT assay, SW 620; type: cell-based; conditions: Homo sapiens, SW-620, 48 h, read-out: IC50 SW620
Outline: as §1

[9] = tested on: BT474 ductal carcinoma cells; test: MTT assay, BT474; type: cell-based; conditions: Homo sapiens, BT-474, 48 h, read-out: IC50 BT474
Outline: as §1

[10] = tested on: all tested cancer cell lines (BT474, Chago K-1, Hep-G2, Kato-III, SW 620); test: MTT assay, all tested cancer cell lines together; type: cell-based, human
Outline: as §1

[11] = read-out: % inhibition of pancreatic α-amylase

Sequence of yeast α-glucosidase (P53341 whole entry): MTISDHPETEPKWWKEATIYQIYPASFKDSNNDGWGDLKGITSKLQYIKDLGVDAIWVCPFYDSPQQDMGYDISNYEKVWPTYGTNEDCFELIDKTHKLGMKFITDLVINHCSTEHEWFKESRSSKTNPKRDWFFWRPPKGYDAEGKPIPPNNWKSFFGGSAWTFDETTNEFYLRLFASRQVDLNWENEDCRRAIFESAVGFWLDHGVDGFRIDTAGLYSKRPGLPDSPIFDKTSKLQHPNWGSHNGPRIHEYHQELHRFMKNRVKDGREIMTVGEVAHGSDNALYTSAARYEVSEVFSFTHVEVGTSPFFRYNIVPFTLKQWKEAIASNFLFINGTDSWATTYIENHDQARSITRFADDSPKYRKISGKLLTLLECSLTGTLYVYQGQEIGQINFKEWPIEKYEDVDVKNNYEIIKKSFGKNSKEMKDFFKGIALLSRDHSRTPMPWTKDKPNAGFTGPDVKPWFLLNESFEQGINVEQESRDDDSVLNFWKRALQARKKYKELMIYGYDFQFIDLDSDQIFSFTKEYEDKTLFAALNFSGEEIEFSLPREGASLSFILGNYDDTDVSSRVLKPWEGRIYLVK

With `C[C@H]1O[C@H](O[C@H]2[C@H](O)[C@@H](O)[C@@H](O[C@H]3[C@H](O)[C@@H](O)C(O)O[C@@H]3CO)O[C@@H]2CO)[C@H](O)[C@@H](O)[C@@H]1N[C@H]1C=C(CO)[C@@H](O)[C@H](O)[C@H]1O` (some centres unmarked) [Acarbose] the “% inhibition of yeast α-glucosidase” value (yeast α-glucosidase; at 40 mg/ml) was 73.9%, the inhibition at 156 µg/mL [1, 11] was 73.9% and the “IC50 Rat α-glucosidase” value [2] was 0.4493 mg/mL (≈ 696 µM). The “% inhibition of rat α-glucosidase” value [2] was 58.7%.
For `O=c1c2cc(O)c(O)cc2oc2cc(O)c([C@@H]3O[C@H](CO)[C@@H](O)[C@H](O)[C@H]3O)c(O)c12` [Mangiferin, 1,3,6,7-Tetrahydroxyxanthone C2-ß-D-glucoside], the “IC50 α-amylase” value (α-amylase) is given as 74.35 µg/mL (≈ 176 µM), the IC50 [3] is given as over 200 µg/mL and the IC50 [4] is given as over 200 µg/mL. For the same compound, the IC50 ([5]; Homo sapiens, WI-38 VA13, 48 h, read-out: IC50 Wi-38) was over 200 µg/mL, the “effect on survival of lung fibroblast normal cell line” value ([5]; at high dose, MTT) was “tended to increase the survival” and the IC50 ([6]; Homo sapiens, CCD-986Sk, 48 h, read-out: IC50 CCD) was over 200 µg/mL. The “effect on % survival of skin fibroblast normal cell line” value ([6]; MTT, listed as mangiferin) was “tended to increase the survival; also recorded: increased % survival of skin fibroblast”, the inhibition at 2500 µg/mL (yeast α-glucosidase; read-out: % inhibition of yeast α-glucosidase) was 93.3% and the IC50 [7] was over 200 µg/mL. For the same compound, the “IC50 α-glucosidase” value (α-glucosidase) was 41.88 µg/mL (≈ 99.2 µM), the IC50 [1] was 2.48 mM and the inhibition at 5000 µg/mL [1, 11] was 95.6%. For the same compound, the IC50 [8] was over 200 µg/mL, the IC50 [9] was over 200 µg/mL and the “effect on % survival of tested cancer cells” value [10] was “did not significantly affect % survival”. For the same compound, the “effect on % survival of tested cancer cells” value ([10]; listed as mangiferin) was “did not show significantly toxicity”, the “IC50 Rat α-glucosidase” value [2] was 0.4333 mg/mL (≈ 1030 µM) and the “IC50 Rat α-glucosidase” value ([2]; listed as mangiferin) was 0.43 mg/mL (≈ 1020 µM). For the same compound, the “% inhibition of rat α-glucosidase” value [2] was 92.6%.
